Drawing on ChEMBL document CHEMBL3112419, “Hydroxy fatty acids for the delivery of dideoxynucleosides as anti-HIV agents” (Bioorg Med Chem Lett, 2014), this text covers IC50 and CC50 for eight compounds.

Data set [1] has as its system Human immunodeficiency virus 2. Description: Antiviral activity against HIV-2 ROD infected in thymidine kinase-deficient human CEM cells. Type of data set: functional, organism-based. Conditions: Human immunodeficiency virus 2, ISOLATE ROD, CCRF-CEM. In short, it runs like this:
(§1)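 HIV-2 strain ROD was tested in wild-type CEM (CEM/0) cells and in thymidine kinase-deficient CEM (CEM/TK⁻) cells. Conjugates were tested as diastereomeric mixtures, and parent nucleosides were included as references.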

Data set [2] in a line: Cytotoxicity against human CEM/0 cells. Type of data set: cell-based, CCRF-CEM.
Data set [3] has as its system Human immunodeficiency virus 2. In words: Antiviral activity against HIV-2 ROD infected in human CEM/0 cells. The conditions noted are these: Human immunodeficiency virus 2, ISOLATE ROD, CCRF-CEM. The class given is functional, organism-based. In short, it runs like this: as §1
Data set [4] can be described thus: Cytotoxicity against human MT4 cells. Type of data set: cell-based. In short, it runs like this:
(§2)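 MT-4 cell cultures infected with wild-type HIV-1 or HIV-2, with cytotoxicity assessed in parallel in the same cells. Lipid-nucleotide conjugates were purified as Na⁺ salts and tested as diastereomeric mixtures. Parent dideoxynucleosides were run alongside as references.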

For data set [5], the system named is Human immunodeficiency virus 2. Description: Antiviral activity against HIV-2 ROD infected in human MT4 cells. The class given is functional, organism-based. Conditions: Human immunodeficiency virus 2, ISOLATE ROD. The method in brief:
as §2

Data set [6] has as its system Human immunodeficiency virus 1. Description: Antiviral activity against HIV-1 3B infected in human MT4 cells. Conditions: Human immunodeficiency virus 1, 3B. The class given is functional, organism-based. In short, it runs like this:
as §2

A word on the IC50: it is the concentration that inhibits the measured activity by half. By CC50 is commonly meant the concentration that lowers cell viability or growth by half. A low value points to harm at low concentration.

Molecules are shown by their SMILES.

In the case of `CCCCCCCCCCCCCCCCC(OP(=O)(O)OC[C@@H]1C=C[C@H](n2cnc3c(N)ncnc32)O1)C(=O)O` (some centres not stated), the IC50 in data set [1] was greater than 39.1 µM; in data set [3], 25.3 µM; in data set [5], 0.11 µM; in data set [6], 0.19 µM. The CC50 is 81.3 µM in data set [2] and 97.8 µM in data set [4].
As to `Cc1cn([C@H]2C[C@H](N=[N+]=[N-])[C@@H](CO)O2)c(=O)[nH]c1=O` [ZIDOVUDINE], the half-maximal inhibitory concentration (IC50) in data set [1] is greater than 14.9 µM; in data set [3], 0.04 µM; in data set [5], 0.007 µM. Moreover, the CC50 in data set [2] is greater than 468 µM; in data set [4], greater than 93.5 µM.
Turning to `CCCCCCCCCCCCCCCCC(OP(=O)(O)OC[C@@H]1CC[C@H](n2ccc(N)nc2=O)O1)C(=O)O` (some centres not stated), the concentration for half-maximal inhibition (IC50) in data set [1] was greater than 40.5 µM; in data set [3], 7.5 µM; in data set [5], 5.7 µM; in data set [6], 9.7 µM. Also, the results for the CC50 in data set [2] and in data set [4] were 91.1 µM and 94.1 µM, respectively.
Take `Nc1ncnc2c1ncn2[C@H]1C=C[C@@H](CO)O1`: the half-maximal inhibitory concentration (IC50) in data set [1] is no less than 81.9 µM; in data set [3], no less than 36.6 µM; in data set [5] it was greater than 278 µM; in data set [6], greater than 278 µM. The results for the CC50 in data set [2] and in data set [4] were 360 µM and 278 µM, respectively.
With `CCCCCCCCCCCCCCCC(CC(=O)O)OP(=O)(O)OC[C@@H]1C=C[C@H](n2cc(C)c(=O)[nH]c2=O)O1` (some centres not stated), the IC50 is greater than 39.6 µM in data set [1], greater than 198 µM in data set [3], 16.2 µM in data set [5] and 10.9 µM in data set [6]. The CC50 in data set [2] and in data set [4] was greater than 198 µM throughout.
For the compound `Nc1ccn([C@H]2CC[C@@H](CO)O2)c(=O)n1` [ZALCITABINE], the half-maximal inhibitory concentration (IC50) in data set [1] stood at 1.9 µM; in data set [3] it was 0.5 µM; in data set [5], 1.9 µM; in data set [6], 1 µM. For the same compound, the 50% cytotoxic concentration (CC50) amounted to 179 µM in data set [2] and 325 µM in data set [4].
Take `Cc1cn([C@H]2C=C[C@@H](CO)O2)c(=O)[nH]c1=O` [STAVUDINE]: the IC50 is no less than 120 µM in data set [1], 8.8 µM in data set [3], 0.4 µM in data set [5] and 0.26 µM in data set [6]. Moreover, the CC50 in data set [2] was greater than 268 µM; in data set [4], 327 µM.
For the compound `CCCCCCCCCCCCCCCCC(OP(=O)(O)OC[C@@H]1C=C[C@H](n2cc(C)c(=O)[nH]c2=O)O1)C(=O)O` (some centres not stated), the IC50 is greater than 39.6 µM in data set [1], greater than 39.6 µM in data set [3], 0.4 µM in data set [5] and 0.4 µM in data set [6]. Besides, the CC50 in data set [2] turned out to be 92.6 µM; in data set [4] it was 64.7 µM.
